The structures appear in SMILES notation. In brackets after ≈: the same amount, converted by molar mass. Activity calls are given as the source filed them. The rule behind the calls is not given here.

This note sets out measurements from ChEMBL document CHEMBL5038599, “Identification of Thiazoyl Guanidine Derivatives as Novel Antifungal Agents Inhibiting Ergosterol Biosynthesis for Treatment of Invasive Fungal Infections” (J Med Chem, 2021).

A short description of data set [1]: Volume of distribution at steady state in Sprague-Dawley rat at 0.5 mg/kg, iv measured upto 1440 mins by LC/MS/MS analysis. Particulars: in vivo, read-out: Vdss. It is filed as ADME, organism-based.
A further data set concerns Candida albicans. The data set can be described thus: Antifungal activity against Candida albicans ATCC 90028 assessed as inhibition of fungal growth incubated for 24 hrs by broth microdilution method. Format: functional. The method in brief: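 Yeast cells were adjusted to about 2 × 10³ CFU/mL and broth microdilution was run for 24 h at 35 °C. Medium was YNB with 2% glucose and complete amino-acid mix, buffered to pH 7.0 with 50 mM MOPS. MIC was the lowest concentration giving >50% growth reduction versus untreated control, read by optical density at 600 nm.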

Data set [2] has as its system Mus musculus. The data set can be described thus: In vivo antifungal activity against Aspergillus fumigatus infected in ICR mouse assessed as reduction in serum-galactomannan at 30 mg/kg, iv administered at 2 to 50 hrs post-inoculation and measured after 60 hrs by GM analysis. Format: functional, organism-based. The method in brief:
(§1)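 Male ICR mice (5 weeks) were immunosuppressed with intraperitoneal cyclophosphamide, 150 mg/kg on day −4 and 100 mg/kg on day −1. Mice were infected intravenously with about 1.5 × 10⁵ conidia in saline. Tail-vein dosing was at 2, 16, 21, 26, 40, 45 and 50 h, in 5% DMSO/5% Cremophor EL/4% glucose or 5% glucose. Samples were taken at 60 h, five mice per group, and analysed by Dunnett's test against untreated controls.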

Data set [3] in a line: Metabolic stability in human liver microsomes assessed as parent compound remaining at 0.5 uM incubated for 30 mins by LC/MS/MS analysis. It is filed as ADME, Microsome. The following applies: read-out: Stability. The gist of the method: (§2)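 Compound at 0.5 μM was incubated with liver microsomes at 0.5 mg protein/mL at 37 °C. Buffer was 50 mM Tris-HCl pH 7.4 with 150 mM KCl, 10 mM MgCl2 and 1 mM NADPH. Reactions were stopped at 0 and 30 min with MeCN/MeOH 1:1. Percent remaining was taken from LC/MS/MS peak area ratio, in duplicate.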

Data set [4] can be described thus: Metabolic stability in rat liver microsomes assessed as parent compound remaining at 0.5 uM incubated for 30 mins by LC/MS/MS analysis. Particulars: read-out: Stability. It is filed as ADME, Microsome. The method in brief:
as §2

The nature of data set [5]: Unbound fraction in Sprague-Dawley rat at 0.5 mg/kg, iv measured upto 1440 mins by LC/MS/MS analysis. Format: ADME, organism-based. The following applies: in vivo.
In data set [6] the test system is Mus musculus. Description: In vivo antifungal activity against Aspergillus fumigatus infected in ICR mouse assessed as log reduction in fungal burden with 18S rRNA in kidney at 30 mg/kg, iv administered at 2 to 50 hrs post-inoculation and measured after 60 hrs by RT-qPCR analysis. Format: functional. The gist of the method:
as §1

Data set [7] relates to Aspergillus fumigatus. The data set can be described thus: Antifungal activity against Aspergillus fumigatus ATCC 204305 assessed as inhibition of fungal growth […] by broth microdilution method. It is filed as functional.
Data set [8] has as its system Aspergillus fumigatus. Description: Antifungal activity against pan-azole resistant Aspergillus fumigatus SR47013 harbouring Cyp51A Y121F mutant assessed as inhibition of fungal growth incubated for 48 hrs by broth microdilution method. The following applies: SR47013, 48 h.
Data set [9] is described as follows: Clearance in Sprague-Dawley rat at 0.5 mg/kg, iv measured upto 1440 mins by LC/MS/MS analysis. It is filed as ADME, organism-based. The following applies: in vivo.
The test system of data set [10] is Aspergillus fumigatus. The data set can be described thus: Antifungal activity against Aspergillus fumigatus ATCC 204305 assessed as inhibition of fungal growth incubated for 48 hrs by broth microdilution method. Particulars: ATCC 204305, 48 h.
In data set [11] the test system is Aspergillus fumigatus. Description: Inhibition of Sterol methyl transferase in Aspergillus fumigatus ATCC 204305 assessed as accumulation of eburicol at 0.5 ug/ml measured per 100 mg of mycelia by LC/MS analysis (Rvb= 0 nmol). Particulars: dose 0.5 µg/ml. The method in brief: (§3)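 Conidia at 1 × 10⁴ CFU/mL were grown 24 h at 35 °C in YNB with 2% glucose and amino-acid mix, then compound was added and cultures ran a further 24 h. Mycelia were filtered and saponified in 25% ethanolic KOH at 85 °C for 1 h. Sterols were extracted into n-hexane, dried under N₂ at 40 °C and redissolved in acetone at 200 μL per 100 mg dry mycelium. Separation used a C18 column at 40 °C with an acetonitrile gradient.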

Data set [12] is described as follows: AUC in ICR mouse at 30 mg/kg, iv measured upto 360 mins by LC/MS/MS analysis. Format: ADME, organism-based. The arrangement: route intravenous, dose 30 mg/kg, time <=360. Particulars: in vivo. The method in brief:
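Male ICR mice, 6 weeks old. Dosed iv via tail vein at 30 mg/10 mL/kg (n = 3). The test agent was a solution in 5% DMSO, 5% Cremophor EL and 4% glucose; the reference azole was in 5% glucose. Blood (EDTA-2K plus heparin) was taken at 5, 30, 60, 180 and 360 min and spun to plasma. Proteins were precipitated with methanol before LC/MS/MS.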

The subject of data set [13] is Aspergillus fumigatus. Description: Inhibition of Sterol methyl transferase in Aspergillus fumigatus ATCC 204305 assessed as accumulation of lanosterol at 0.5 ug/mL measured per 100 mg of mycelia by LC/MS analysis (Rvb= 0 nmol). The following applies: dose 0.5 µg/ml. The method in brief: as §3
For data set [14], the system named is Aspergillus fumigatus. Description: Inhibition of Sterol methyl transferase in Aspergillus fumigatus ATCC 204305 assessed as accumulation of zymosterol at 0.5 ug/mL measured per 100 mg of mycelia by LC/MS analysis (Rvb= 0 nmol). The following applies: dose 0.5 µg/ml. The method in brief: as §3
Data set [15] concerns Aspergillus fumigatus. The data set can be described thus: Inhibition of Sterol methyl transferase in Aspergillus fumigatus ATCC 204305 assessed as accumulation of ergosterol at 0.5 ug/mL measured per 100 mg of mycelia by LC/MS analysis (Rvb= 144 nmol). Particulars: dose 0.5 µg/ml. The method in brief:
as §3

Data set [16] concerns Aspergillus fumigatus. Description: Antifungal activity against Aspergillus fumigatus ATCC 204305 assessed as inhibition of fungal growth incubated for 48 hrs in presence of 50% heat-inactivated bovine serum by broth microdilution method. Format: functional. The following applies: ATCC 204305, 48 h, in the assay text read “incubated for 48 hrs” for “incubated for 24 hrs”. The method in brief: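 Broth microdilution per CLSI M38-A2 with modifications. Conidia at about 1 × 10⁴ CFU/mL were grown for 48 h at 35 °C in YNB with 2% glucose and complete amino-acid mix, buffered to pH 7.0 with 50 mM MOPS. Medium was with or without 50% heat-inactivated bovine serum. MIC was the lowest concentration giving no visible growth.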

For data set [17], the system named is Aspergillus fumigatus. Description: Inhibition of Sterol methyl transferase in Aspergillus fumigatus ATCC 204305 assessed as accumulation of lanosterol at 2 ug/mL measured per 100 mg of mycelia by LC/MS analysis (Rvb= 0 nmol). Particulars: dose 2.0 µg/ml. The gist of the method: (§4)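 Cultures of A. fumigatus ATCC 204305 (1 × 10⁴ CFU/mL in YNB with 2% glucose and amino-acid mix) were grown 24 h at 35 °C, then exposed to compound for 24 h. Mycelia were saponified in 25% ethanolic KOH at 85 °C for 1 h and extracted with n-hexane. Extracts were dried, redissolved in acetone at 200 μL per 100 mg dry mycelium, and analysed on a C18 column at 40 °C with acetonitrile gradient.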

Data set [18] has as its system Aspergillus fumigatus. Description: Inhibition of Sterol methyl transferase in Aspergillus fumigatus ATCC 204305 assessed as accumulation of ergosterol at 2 ug/mL measured per 100 mg of mycelia by LC/MS analysis (Rvb= 144 nmol). Particulars: dose 2.0 µg/ml. The gist of the method:
as §4

Data set [19] concerns Aspergillus fumigatus. Description: Inhibition of Sterol methyl transferase in Aspergillus fumigatus ATCC 204305 assessed as accumulation of eburicol at 2 ug/mL measured per 100 mg of mycelia by LC/MS analysis (Rvb= 0 nmol). Particulars: dose 2.0 µg/ml. The method in brief:
as §4

Data set [20] relates to Aspergillus fumigatus. The data set can be described thus: Inhibition of Sterol methyl transferase in Aspergillus fumigatus ATCC 204305 assessed as accumulation of zymosterol at 2 ug/mL measured per 100 mg of mycelia by LC/MS analysis (Rvb= 0 nmol). The following applies: dose 2.0 µg/ml. The gist of the method: as §4

With `Cc1ccc(Oc2ccccc2-c2csc(N=C3NCCCN3)n2)c(C)c1` [ABAFUNGIN], the Vd in data set [1] stood at 4.92 L/kg. Further, the MIC50 is < 0.063 µg/mL in the data set on Candida albicans, 2 µg/mL (≈ 5.28 µM) in the data set with Aspergillus fumigatus [7] and 2 µg/mL (≈ 5.28 µM) with Aspergillus fumigatus [8]. The outcome with Mus musculus [2] and with Mus musculus [6] was inactive. For the same molecule, the results for the remaining at 0.5 h, 0.5 µM in [3] and in data set [4] were 64% and 0.2%, respectively. For the same molecule, in [5], the unbound share (fraction unbound) at 24 h was < 0.001. The molecule further had a clearance in [9] of 51.4 mL/min/kg.
As for `CCC(C)n1ncn(-c2ccc(N3CCN(c4ccc(OCC5COC(Cn6cncn6)(c6ccc(Cl)cc6Cl)O5)cc4)CC3)cc2)c1=O` (stereo not drawn) [ITRACONAZOLE], in the data set with Aspergillus fumigatus [10], the MIC came out at 0.25 µg/mL (≈ 0.354 µM). In addition, the MIC50 in the data set with Aspergillus fumigatus [8] was > 16 µg/mL.
With `CC[C@@H]([C@H](C)O)n1ncn(-c2ccc(N3CCN(c4ccc(OC[C@@H]5CO[C@@](Cn6cncn6)(c6ccc(F)cc6F)C5)cc4)CC3)cc2)c1=O` [POSACONAZOLE], the minimal inhibitory concentration (MIC) with Aspergillus fumigatus [10] was 0.063 µg/mL (≈ 0.0899 µM). Also, in the data set with Aspergillus fumigatus [8], the MIC50 was 4 µg/mL (≈ 5.71 µM).
Turning to `C[C@@H](c1ncncc1F)[C@](O)(Cn1cncn1)c1ccc(F)cc1F` [VORICONAZOLE], the minimum inhibitory concentration (MIC) in the data set on Aspergillus fumigatus [10] turned out to be 0.5 µg/mL (≈ 1.43 µM). Besides, the result with Mus musculus [2] and in the data set with Mus musculus [6] was inactive. Besides, the Activity with Aspergillus fumigatus [11] was 34 nmol; in the data set with Aspergillus fumigatus [13], 1 nmol; in the data set on Aspergillus fumigatus [14], 0 nmol; in the data set with Aspergillus fumigatus [15], 99 nmol. This molecule yielded an area under the curve (AUC) at 6 h in [12] of 222 µg·h/mL. Besides, in the data set with Aspergillus fumigatus [8], the MIC50 was > 16 µg/mL.
Consider `c1ccc(-c2nc(-c3csc(N=C4NCCCN4)n3)cs2)cc1`, for which, in data set [1], the Vd amounted to 7.25 L/kg. The values for the MIC50 in the data set on Candida albicans, in the data set on Aspergillus fumigatus [16] and in the data set with Aspergillus fumigatus [7] were < 0.063 µg/mL, 8 µg/mL and 0.5 µg/mL (≈ 1.46 µM), respectively. In addition, the figures for the remaining at 0.5 h, 0.5 µM in data set [3] and in data set [4] were 83% and 31%, respectively. This molecule showed a fraction unbound at 24 h in [5] of 0.0104. The same molecule showed a clearance in data set [9] of 33.1 mL/min/kg.
As for `CS(=O)(=O)c1ccc(-c2nc(-c3csc(N=C4NCCCN4)n3)cs2)cc1`, the Activity with Aspergillus fumigatus [17] stood at 40 nmol; with Aspergillus fumigatus [18], 102 nmol; with Aspergillus fumigatus [19], 1 nmol; with Aspergillus fumigatus [20], 0 nmol. For the same molecule, the Vd in data set [1] was found to be 4.21 L/kg. The MIC in the data set on Aspergillus fumigatus [10] stood at 2 µg/mL (≈ 4.77 µM). Moreover, the outcome in the data set with Mus musculus [2] was Active. The MIC50 in the data set on Aspergillus fumigatus [16] was 4 µg/mL; in the data set with Aspergillus fumigatus [8] it was 2 µg/mL (≈ 4.77 µM). Further, the remaining at 0.5 h, 0.5 µM came to 87% in [3] and 53% in data set [4]. The exposure (AUC) at 6 h in data set [12] amounted to 48.2 µg·h/mL. Besides, in data set [5], the fraction unbound at 24 h turned out to be 0.067. Besides, in the data set on Mus musculus [6], the “log(activity)” value is on record as 4. Moreover, the clearance in [9] came to 12.3 mL/min/kg.
For the molecule `C[C@@H](c1nc(-c2ccc(C#N)cc2)cs1)[C@](O)(Cn1cncn1)c1cc(F)ccc1F` [ISAVUCONAZOLE], in the data set with Aspergillus fumigatus [10], the minimum inhibitory concentration (MIC) was 0.25 µg/mL (≈ 0.571 µM). For the same molecule, the MIC50 in the data set on Aspergillus fumigatus [8] was > 16 µg/mL.
